Screening data deposited in PubChem by several laboratories.
Compounds with a hit are over-represented: about 1.4% of the library has one in this group of screens.
GSTO1 inh: blocks human GSTO1 in RBBP9 counter-screen. P78417. inhibition, % at 5.96 µM. AID 1974. recombinant GSTO1, activity-based probe fluorescence polarization. actives 1.1% (n = 300,000);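 active = inhibition above the campaign mean inhibition plus 3 SD, cut at about 35% in these data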;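 also: 0% = GSTO1-1 with DMSO and 100% = wells lacking GSTO1-1 enzyme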
Apaf1 inhib: inhibitors of human Apaf-1 apoptosome | reconstituted apoptosome caspase-3 activity, DEVD-Rh110 fluorescence | inhibition, % at 20 µM | actives 0.71% (n = 330,000); active = inhibition of at least 40% at 20 µM;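 also: plate controls were DMSO wells for no effect and DEVD-CHO caspase inhibitor wells for full effect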
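System: Apoptosome proteins | Medium: Hepes pH 7.5 with detergent and BSA | Also added: Cytochrome c trigger plus (Z-DEVD)2-Rh110 caspase-3 substrate | Incubation: 30 min compound preincubation, 50 min activation, room temperature | Detection: Rhodamine 110 fluorescence at Ex 480/Em 540 nm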
HKDC1 inh: inhibitors of human hexokinase HKDC1; recombinant HKDC1, G6PDH/diaphorase resazurin coupled fluorescence; inhibition, % at 20 µM; actives 0.16% (n = 340,000); AID 493160;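 active = inhibition above about 35% when tested at 20 µM, limit read from the data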;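 also: plate controls were DMSO wells with enzyme for no effect and DMSO wells lacking enzyme for full effect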
Target sequence (Q2TB90 whole entry, looked up): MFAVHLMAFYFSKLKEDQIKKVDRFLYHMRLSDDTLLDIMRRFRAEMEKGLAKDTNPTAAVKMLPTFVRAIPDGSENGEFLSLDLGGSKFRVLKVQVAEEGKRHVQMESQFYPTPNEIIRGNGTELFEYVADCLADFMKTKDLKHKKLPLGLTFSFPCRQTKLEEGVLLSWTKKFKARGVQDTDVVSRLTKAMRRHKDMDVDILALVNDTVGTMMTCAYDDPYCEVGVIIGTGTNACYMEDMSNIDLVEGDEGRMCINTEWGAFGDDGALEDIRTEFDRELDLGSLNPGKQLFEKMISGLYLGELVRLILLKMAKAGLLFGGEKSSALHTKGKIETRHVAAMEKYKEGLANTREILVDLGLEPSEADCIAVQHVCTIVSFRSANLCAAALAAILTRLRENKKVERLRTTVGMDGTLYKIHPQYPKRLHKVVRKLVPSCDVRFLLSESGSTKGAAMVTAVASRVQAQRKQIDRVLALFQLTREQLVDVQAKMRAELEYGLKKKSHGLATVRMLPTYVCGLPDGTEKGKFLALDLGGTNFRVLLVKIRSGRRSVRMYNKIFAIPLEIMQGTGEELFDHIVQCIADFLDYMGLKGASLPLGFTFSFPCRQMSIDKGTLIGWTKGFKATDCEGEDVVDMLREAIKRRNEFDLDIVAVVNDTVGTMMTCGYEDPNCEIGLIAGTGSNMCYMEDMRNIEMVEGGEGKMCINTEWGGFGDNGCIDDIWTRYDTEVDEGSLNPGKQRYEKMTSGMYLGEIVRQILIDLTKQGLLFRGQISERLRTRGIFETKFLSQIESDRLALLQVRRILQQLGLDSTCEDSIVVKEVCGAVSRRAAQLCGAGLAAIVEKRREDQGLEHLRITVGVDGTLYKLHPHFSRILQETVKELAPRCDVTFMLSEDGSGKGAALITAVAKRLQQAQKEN
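Test system: recombinant HKDC1 (HK5) hexokinase enzyme, produced in-house; Amount: enzyme 5 µg/mL final; Buffer or medium: Tris pH 8.0 buffer with MgCl2, Tween-20, BSA, BME; Reagent: glucose and ATP substrates; Doses: 20 µM test compound, 1% DMSO; Incubation: 90 min reaction incubation at room temperature, dark; Detection: resorufin fluorescence at 613 nm.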
SUMO HTRF inh: blocks human SUMOylation mediated by UBC9; actives 0.36% (n = 290,000); inhibition, % at 35 µM; HTRF SUMOylation assay, SAE1/SAE2 + UBC9, in vitro; P63279; in the data active = inhibition above about 50%, passing the limit was not always enough
Redox H2O2 prof: compounds producing H2O2 with reducing agent – biochemical, NIH compound library profiling, artefact control for MLSCN library redox annotation, primary screen; DTT-dependent redox cycling H2O2, phenol red/HRP absorbance; 100% = 100 µM peroxide control, 0% = buffer; activation, % at 10 µM; actives 0.03% (n = 200,000);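 active = activation of at least 50% relative to the plate's high and low controls in the primary single-dose screen; inactive = activation below 50%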;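 also: compound incubated with DTT at 0.8 mM final as the reducing agent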
HKDC1 act conf: confirmation of human HKDC1 activators. shares compounds with HKDC1 inh. recombinant HKDC1, G6PDH/diaphorase resazurin fluorescence; hits give low values. inhibition, % at 20 µM. actives 14% (n = 740);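 active = inhibition at or below a set negative limit, negative inhibition meaning the enzyme was activated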
The depositor's hits bear a star; nt = not tested or not shown.

SMILES | GSTO1 inh | Apaf1 inhib | HKDC1 inh | SUMO HTRF inh | Redox H2O2 prof | HKDC1 act conf
CCNC(=S)NCCC1=c2ccccc2=N/C1=C\c1c(O)n(C)c(=O)n(C)c1=O | 16 | 24 | 1 | 29 | nt | nt
Cc1c(C(=O)N2CCC3(CC2)OCCO3)sc2ncnc(N3CCc4ccccc4C3)c12 | 5 | -5 | 3 | -11 | 0 | nt
Cc1c(N=Nc2c(O)n(C)c(=O)n(C)c2=O)c(=O)n(-c2ccccc2)n1C | 39* | -10 | 0 | -2 | 0 | nt
Cc1nc2c(c(=O)[nH]1)C(c1ccc([N+](=O)[O-])cc1)c1c(c3ccccc3oc1=O)O2 (configuration not stated) | 0 | -12 | 0 | 1 | nt | nt
CN(C)[C@@H]1C(=O)C(C(N)=O)=C(O)[C@@]2(O)C(=O)C3=C(O)c4c(O)cccc4[C@@](C)(O)[C@H]3C[C@@H]12 | 66* | 3 | nt | nt | nt | nt
Cc1ccc(N2C(=O)NC(=O)/C(=C/c3ccoc3)C2=O)cc1 | nt | nt | 39* | 56* | nt | -3
CCOc1ccc(Cc2c(O)[nH]c(=O)[nH]c2=O)cc1 | 23 | 13 | -3 | 32 | 0 | nt
COc1ccc(C(CNC(=O)c2ccc3c(c2)CCC3)N(C)C)cc1 (configuration not stated) | 4 | 3 | -2 | -11 | nt | nt
Cc1cccc(N2C(=O)/C(=C/c3ccc(N4CCN(C)CC4)o3)C(=O)NC2=S)c1C | -7 | 3 | -1 | 3 | 0 | nt
O=C1NC(=O)C(=CCc2ccccc2)C(=O)N1 | nt | nt | -1 | nt | nt | nt
Cc1c(C)c2ccc(OCC(=O)N3C[C@H]4C[C@@H](C3)c3cccc(=O)n3C4)c(C)c2oc1=O | 5 | -3 | 2 | 12 | nt | nt
